According to article PMC7660780 (Journal of the American Heart Association: Cardiovascular …, 2020):
Values after ≈ are worked out from the molar mass of the structure shown. Values joined by “and” are separate entries in the source; they are usually repeats but may differ in a detail not shown here. Equal values may be shown once. “Also recorded” adds a separate entry of the source.

Columns and labels:
Format in all cases: in vivo, human
[1] = test system: ADP‐induced platelet aggregation (20 μmol/L)
Summary of the method: (§1)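 Each participant got a single SC deltoid dose. Blood was drawn at baseline and at set times to 24 h into PPACK (100 μmol/L final). PRP was spun at 600 g or 300 g for 5 min at RT, and PPP at 2000 g for 9 min. High PRP counts were lowered with PPP. Turbidometric aggregation used 20 μmol/L ADP. IPA is the % fall in primary slope (≥15 s, 0.5 s sampling) versus the baseline sample, reported as mean±SD.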

[2] = test system: ADP‐induced platelet aggregation (20 μmol/L); test: Ex vivo inhibition of ADP-induced platelet aggregation; settings: for IPA Mean (SD): 15 min post-dose; for IPA of the 1 participant who did not achieve the BED: 0.075 mg/kg SC dose escalation
[3] = Safety measures in patients with stable CAD receiving aspirin; settings: stable CAD on aspirin
Summary of the method: (§2)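 The trial was double-blind, placebo-controlled and dose-escalating. In each cohort, 2 sentinels were dosed, then 5 more were randomized 4:1 to drug or placebo. Each received a single weight-based SC deltoid injection of 0.18–0.52 mL, followed by 15 min gentle pressure. Injection site checks, platelet counts, laboratory tests and clinical assessments ran at set times through 24 h and at 7 days. Adverse events were graded by CTCAE.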

[4] = test system: ADP‐induced platelet aggregation (20 μmol/L); test: Ex vivo inhibition of ADP-induced platelet aggregation; settings: healthy volunteers
Summary of the method: as §1

[5] = Population pharmacokinetic model
[6] = test system: ADP‐induced platelet aggregation (20 μmol/L); test: Population pharmacodynamic model; settings: for IC50: value ± spread as printed in pharmacokinetic data section
[7] = RUC‐4 whole blood levels by LC-MS/MS; settings: dose‐expansion group 0.075 mg/kg SC
[8] = Safety measures in healthy volunteers; settings: HVs
Summary of the method: as §2

[9] = Safety and tolerability, summary statements over the whole study
Summary of the method: as §2

[10] = 0.075 mg/kg SC, HVs and patients with stable CAD taking aspirin
[11] = stable CAD on aspirin, 0.075 mg/kg SC, dose escalation
[12] = dose escalation 0.04 mg/kg (n=2)
[13] = dose escalation 0.05 mg/kg (n=6)
[14] = dose escalation 0.075 mg/kg (n=6)
[15] = dose expansion 0.075 mg/kg (n=12)

SMILES: NCC(=O)Nc1cncc(-c2nn3c(=O)cc(N4CCNCC4)nc3s2)c1 [RUC‐4]
- platelet inhibition (high‐grade) [1, 10]: > 80%
- time to onset of high-grade platelet inhibition [1, 10]: < 15 min
- time within which platelet inhibition largely resolved [1, 10]: ≤ 2 h
- time to peak of blood drug levels and platelet inhibition ([1]; subcutaneous administration): ≤ 15 min
- time to onset of high-grade inhibition of platelet aggregation ([1]; subcutaneous, 20 μmol/L of ADP): < 15 min
- time to return of IPA toward baseline ([1]; subcutaneous, 20 μmol/L of ADP): ≤ 2 h
- inhibition of platelet aggregation (high‐grade) ([1]; subcutaneous, 20 μmol/L of ADP, across the study populations): > 80%
- IPA of the one CAD participant with much higher whole blood levels ([2]; dose‐expansion group 0.075 mg/kg SC, 5, 15, 30, and 60 minutes time points): 100%
- IPA Mean (SD) ([2]; stable CAD on aspirin, 0.04 mg/kg SC, 0.04 mg/kg): 53.6%±17.0%
- IPA Mean (SD) ([2]; stable CAD on aspirin, 0.05 mg/kg SC, 0.05 mg/kg): 76.9%±10.6%
- IPA of the 1 participant who did not achieve the BED ([2]; stable CAD on aspirin, 15 minutes): 65.4%
- IPA of the 1 participant who did not achieve the BED ([2]; stable CAD on aspirin, 30 minutes): 86.5%
- participants achieving the BED [2, 11]: 5 of 6
- return of IPA toward baseline [2, 11]: ≤ 4 h
- participants achieving the BED ([2]; stable CAD on aspirin, 0.075 mg/kg SC, dose expansion, additional participants): 6 of the 12
- IPA mean±SD ([2]; stable CAD on aspirin, 0.075 mg/kg SC, high‐weight group, 15 minutes): 88.0%±14.4%
- IPA mean±SD ([2]; stable CAD on aspirin, 0.075 mg/kg SC, high‐weight group, 30 minutes): 85.4%±21.0
- IPA mean±SD ([2]; stable CAD on aspirin, 0.075 mg/kg SC, low‐weight group, 15 minutes): 63.2%±21.4%
- IPA mean±SD ([2]; stable CAD on aspirin, 0.075 mg/kg SC, low‐weight group, 30 minutes): 67.8%±14.7%
- No. of TESAEs [3, 12]: 0
- Patients reporting a TEAE of bruising at the injection site [3, 12]: 0 (0.0) n (%)
- Patients reporting a non‐AE bruising at the injection site event [3, 12]: 0 (0.0) n (%)
- Patients reporting at least 1 bleeding AE [3, 12]: 0 (0.0) n (%)
- Patients reporting at least 1 injection site reaction AE [3, 12]: 0 (0.0) n (%)
- Patients reporting at least 1 related TEAE with CTCAE grade ≥3 [3, 12]: 0 (0.0) n (%)
- non‐AE bruising at the injection site, Grade 1 [3, 12]: 0 (0.0) n (%)
- non‐AE bruising at the injection site, Grade 2 [3, 12]: 0 (0.0) n (%)
- No. of TESAEs [3, 13]: 0
- Patients reporting a TEAE of bruising at the injection site [3, 13]: 0 (0.0) n (%)
- Patients reporting a non‐AE bruising at the injection site event [3, 13]: 2 (33.3) n (%)
- Patients reporting at least 1 bleeding AE [3, 13]: 0 (0.0) n (%)
- Patients reporting at least 1 injection site reaction AE [3, 13]: 0 (0.0) n (%)
- Patients reporting at least 1 related TEAE with CTCAE grade ≥3 [3, 13]: 0 (0.0) n (%)
- non‐AE bruising at the injection site, Grade 1 [3, 13]: 2 (33.3) n (%)
- non‐AE bruising at the injection site, Grade 2 [3, 13]: 0 (0.0) n (%)
- No. of TESAEs [3, 14]: 0
- Patients reporting a TEAE of bruising at the injection site [3, 14]: 0 (0.0) n (%)
- Patients reporting a non‐AE bruising at the injection site event [3, 14]: 4 (66.7) n (%)
- Patients reporting at least 1 bleeding AE [3, 14]: 0 (0.0) n (%)
- Patients reporting at least 1 injection site reaction AE [3, 14]: 0 (0.0) n (%)
- Patients reporting at least 1 related TEAE with CTCAE grade ≥3 [3, 14]: 0 (0.0) n (%)
- non‐AE bruising at the injection site, Grade 1 [3, 14]: 4 (66.7) n (%)
- non‐AE bruising at the injection site, Grade 2 [3, 14]: 0 (0.0) n (%)
- No. of TESAEs [3, 15]: 0
- Patients reporting a TEAE of bruising at the injection site [3, 15]: 0 (0.0) n (%)
- Patients reporting a non‐AE bruising at the injection site event [3, 15]: 5 (41.7) n (%)
- Patients reporting at least 1 bleeding AE [3, 15]: 0 (0.0) n (%)
- Patients reporting at least 1 injection site reaction AE [3, 15]: 0 (0.0) n (%)
- Patients reporting at least 1 related TEAE with CTCAE grade ≥3 [3, 15]: 0 (0.0) n (%)
- non‐AE bruising at the injection site, Grade 1 [3, 15]: 5 (41.7) n (%)
- non‐AE bruising at the injection site, Grade 2 [3, 15]: 0 (0.0) n (%)
- No. of TESAEs ([3]; total RUC‐4 0.075 mg/kg (n=18)): 0
- Patients reporting a TEAE of bruising at the injection site ([3]; total RUC‐4 0.075 mg/kg (n=18)): 0 (0.0) n (%)
- Patients reporting a non‐AE bruising at the injection site event ([3]; total RUC‐4 0.075 mg/kg (n=18)): 9 (50.0) n (%)
- Patients reporting at least 1 bleeding AE ([3]; total RUC‐4 0.075 mg/kg (n=18)): 0 (0.0) n (%)
- Patients reporting at least 1 injection site reaction AE ([3]; total RUC‐4 0.075 mg/kg (n=18)): 0 (0.0) n (%)
- Patients reporting at least 1 related TEAE with CTCAE grade ≥3 ([3]; total RUC‐4 0.075 mg/kg (n=18)): 0 (0.0) n (%)
- non‐AE bruising at the injection site, Grade 1 ([3]; total RUC‐4 0.075 mg/kg (n=18)): 9 (50.0) n (%)
- non‐AE bruising at the injection site, Grade 2 ([3]; total RUC‐4 0.075 mg/kg (n=18)): 0 (0.0) n (%)
- IPA mean±SD ([4]; 0.05 mg/kg SC (n=6), 15 minutes): 71.8%±15.0%
- return of IPA toward baseline ([4]; 0.075 mg/kg SC): ≤ 4 h
- IPA mean±SD ([4]; 0.075 mg/kg SC (n=6), 15 minutes, 0.075 mg/kg): 84.7%±16.7% and 84.7%
- IPA median ([4]; 0.075 mg/kg SC, 15 minutes): 88.0%
- IPA of the individual participants not achieving the BED ([4]; 0.075 mg/kg SC, 15 minutes, 0.075 mg/kg): 76.5% and 55.8%
- IPA of the individual participants not achieving the BED ([4]; 0.075 mg/kg SC, 30 minutes postdose, 0.075 mg/kg): 68.6% and 73.1%
- Vp/F (apparent peripheral volume of distribution), geometric mean ([5]; SC, All Subjects): 221 L
- effect of aspirin on RUC‐4 pharmacokinetics or pharmacodynamics ([5]; pharmacokinetic and pharmacodynamic models, covariate aspirin): did not significantly affect
- IC50, geometric mean ([6]; cohort with aspirin): 0.0338 µg/mL (≈ 0.0875 µM)
- IC50, geometric mean ([6]; cohort without aspirin): 0.0342 µg/mL (≈ 0.0885 µM)
- gamma (coefficient) ([6]; sigmoidal Emax model): 1.31
- IC50 ([6]; with aspirin): 0.0347 ± 0.0079 µg/mL (≈ 0.0898 µM)
- IC50 ([6]; without aspirin): 0.0348 ± 0.0067 µg/mL (≈ 0.0901 µM)
- whole blood level of RUC‐4, group mean excluding the outlying participant ([7]; 5 minutes): 26.8 ± 26.5 ng/mL
- whole blood level of RUC‐4, one CAD participant with much higher levels ([7]; 5 minutes): 384 ng/mL
- whole blood level of RUC‐4, group mean excluding the outlying participant ([7]; 15 minutes): 74.3 ± 38.6 ng/mL
- whole blood level of RUC‐4, one CAD participant with much higher levels ([7]; 15 minutes): > 500 ng/mL
- whole blood level of RUC‐4, group mean excluding the outlying participant ([7]; 30 minutes): 71.3 ± 30.5 ng/mL
- whole blood level of RUC‐4, one CAD participant with much higher levels ([7]; 30 minutes): 307 ng/mL
- whole blood level of RUC‐4, group mean excluding the outlying participant ([7]; 60 minutes): 40.3 ± 7.3 ng/mL
- whole blood level of RUC‐4, one CAD participant with much higher levels ([7]; 60 minutes): 131 ng/mL
- No. of TESAEs ([8]; 0.05 mg/kg (n=6)): 0
- Patients reporting a TEAE of bruising at the injection site ([8]; 0.05 mg/kg (n=6)): 0 (0.0) n (%)
- Patients reporting a non‐AE bruising at the injection site event ([8]; 0.05 mg/kg (n=6)): 2 (33.3) n (%)
- Patients reporting at least 1 bleeding AE ([8]; 0.05 mg/kg (n=6)): 0 (0.0) n (%)
- Patients reporting at least 1 injection site reaction adverse event ([8]; 0.05 mg/kg (n=6)): 0 (0.0) n (%)
- Patients reporting at least 1 related TEAE with CTCAE grade ≥3 ([8]; 0.05 mg/kg (n=6)): 0 (0.0) n (%)
- non‐AE bruising at the injection site, Grade 1 ([8]; 0.05 mg/kg (n=6)): 2 (33.3) n (%)
- non‐AE bruising at the injection site, Grade 2 ([8]; 0.05 mg/kg (n=6)): 0 (0.0) n (%)
- No. of TESAEs ([8]; 0.075 mg/kg (n=6)): 0
- Patients reporting a TEAE of bruising at the injection site ([8]; 0.075 mg/kg (n=6)): 0 (0.0) n (%)
- Patients reporting a non‐AE bruising at the injection site event ([8]; 0.075 mg/kg (n=6)): 0 (0.0) n (%)
- Patients reporting at least 1 bleeding AE ([8]; 0.075 mg/kg (n=6)): 0 (0.0) n (%)
- Patients reporting at least 1 injection site reaction adverse event ([8]; 0.075 mg/kg (n=6)): 0 (0.0) n (%)
- Patients reporting at least 1 related TEAE with CTCAE grade ≥3 ([8]; 0.075 mg/kg (n=6)): 0 (0.0) n (%)
- non‐AE bruising at the injection site, Grade 1 ([8]; 0.075 mg/kg (n=6)): 0 (0.0) n (%)
- non‐AE bruising at the injection site, Grade 2 ([8]; 0.075 mg/kg (n=6)): 0 (0.0) n (%)
- adverse events leading to study drug discontinuation [9]: none leading to study drug discontinuation
- drug‐related changes in laboratory values [9]: no drug‐related changes in laboratory values
- injection site reactions (including bruising), severity [9]: mild
- platelet counts during the course of treatment [9]: stable
- transient reduction in platelet count, single participant [9]: 120 000 /μL
- serious adverse events ([9]; SC 0.04-0.075 mg/kg): no serious adverse events; also recorded: No SAEs were observed
- bleeding events, number of patients ([9]; limited to the injection site): 3 patients
- severity of bleeding events ([9]; modified Bleeding Academic Research Consortium type 1): mild
